pIC50: −log10 of the molar value. Calls of active or inactive are those of the source. The calls are words filed in the database; no cut-off is given here.
Tests used:
Mus musculus [1] = assay: Neuroprotective activity in wild type C57BL/J6 mouse assessed as survival of newborn hippocampal neurons at 10 uM, icv administered for 7 days by BrdU staining-based immunohistochemical analysis relative to vehicle-treated control; assay type: functional, organism-based
Method in brief: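 Adult (12 week old) C57BL/J6 mice, environmentally deprived; compound infused via osmotic minipump into left lateral ventricle at 0.5 μL/h for 7 days. BrdU IP 50 mg kg–1 day–1 for 6 days during infusion; perfusion 24 h after last BrdU. BrdU+ cells in SGZ/dentate gyrus of contralateral hemisphere counted in every fifth 40 μm section, normalized to dentate gyrus volume; mean ± SEM.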

Translocator protein = Translocator protein (Homo sapiens, UniProt P30536); assay: Inhibition of TSPO (unknown origin)
Chain of Translocator protein (P30536 whole entry): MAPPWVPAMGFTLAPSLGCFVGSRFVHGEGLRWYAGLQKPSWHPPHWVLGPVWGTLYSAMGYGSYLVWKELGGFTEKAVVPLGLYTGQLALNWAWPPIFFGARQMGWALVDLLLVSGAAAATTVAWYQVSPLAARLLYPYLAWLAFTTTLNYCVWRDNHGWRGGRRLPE

Mus musculus [2] = assay: Toxicity in C57Bl/6 mouse assessed as effect on weight up to 40 mg/kg/day, ip bid administered for 21 days; assay type: organism-based; set-up: route intraperitoneal; details: in vivo, 504 h
Mus musculus [3] = assay: Toxicity in C57Bl/6 mouse assessed as effect on behavior up to 40 mg/kg/day, ip bid administered for 21 days; assay type: organism-based; set-up: route intraperitoneal; details: in vivo, 504 h
Mus musculus [4] = assay: Toxicity in C57Bl/6 mouse assessed as effect on appearance up to 40 mg/kg/day, ip bid administered for 21 days; assay type: organism-based; set-up: route intraperitoneal; details: in vivo, 504 h
Mus musculus [5] = assay: Neuroprotective activity in substantia nigra of C57Bl/6 mouse neurogenesis model assessed as protection from MPTP-induced cell death in mature neurons at 5 mg/kg/day, ip bid administered for 21 days by immunohistochemical analysis relative to vehicle-treated control; assay type: functional, organism-based
Method in brief: (§1)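 MPTP model in adult male C57Bl/6 mice, individually housed 1 week. MPTP free base 30 mg/kg/day IP for 5 days. From day 6 (24 h after the last MPTP dose), compound or vehicle given IP twice daily for 21 days. Mice were then perfused with 4% paraformaldehyde. SNc sectioned at 30 μm intervals and every fourth section stained for TH (DAB, hematoxylin counterstain). TH+ cells counted blinded; mean ± SEM, compared with vehicle + MPTP.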

Mus musculus [6] = assay: Neuroprotective activity in substantia nigra of C57Bl/6 mouse neurogenesis model assessed as protection from MPTP-induced cell death in mature neurons at 10 mg/kg/day, ip bid administered for 21 days by immunohistochemical analysis relative to vehicle-treated control; assay type: functional; details: route intraperitoneal; method in brief: as §1
Mus musculus [7] = assay: Neuroprotective activity in wild type C57BL/J6 mouse assessed as survival of newborn hippocampal neurons at 0.1 to 10 uM, icv administered for 7 days by BrdU staining-based microscopy relative to vehicle-treated control; assay type: functional, organism-based
Method in brief: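 Adult (12-week) wild-type C57BL/J6 mice. Compound infused ICV into the left lateral ventricle by osmotic minipump at 0.5 μL/h for 7 days, with BrdU 50 mg/kg/day IP for 6 days. Perfused 24 h after the last BrdU dose. BrdU antigen unmasked (formamide/SSC at 65 °C, then 2 M HCl); anti-BrdU staining. BrdU+ cells in the contralateral dentate gyrus SGZ counted in every fifth 40 μm section and normalised to dentate gyrus volume.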

Structure (SMILES)	Activity (Mus musculus [1])	pIC50 (Translocator protein)	Activity (Mus musculus [2])	Activity (Mus musculus [3])	Activity (Mus musculus [4])	Activity (Mus musculus [5])	Activity (Mus musculus [6]) [%]	Activity (Mus musculus [7])
[N-]=[N+]=NCC(F)Cn1c2ccc(Br)cc2c2cc(Br)ccc21 (configuration not stated)	inactive	–	–	–	–	–	–	–
COc1cccc(NCC(F)Cn2c3ccc(Br)cc3c3cc(Br)ccc32)c1 (configuration not stated)	Active	5.70	Non-toxic	Non-toxic	Non-toxic	Active	75	–
COc1cccc(NC[C@@H](F)Cn2c3ccc(Br)cc3c3cc(Br)ccc32)n1	–	6.17	–	–	–	inactive	–	inactive
NCC(O)Cn1c2ccc(Br)cc2c2cc(Br)ccc21 (configuration not stated)	Active	–	–	–	–	–	–	–
